Screening results deposited in PubChem BioAssay by Johns Hopkins Ion Channel Center.
Most compounds without a hit are left out; they make up all but 3.5% or so of the library.
MrgX1 antag – antagonists of human MrgX1 receptor, primary screen, HEK293 cells, Fluo-4 calcium flux. Mas-related G-protein coupled receptor member X1 (Homo sapiens), Q96LB2. AID 588676, 2011. 310,000 compounds, 1.3% hits. BAM8-22 antagonism; stronger effect = lower value. B-score at 10 µM;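 active = calcium-response B-score plate-corrected more than 3 library SD below zero, starting fluorescence within 5 deviations, no agonist response on first addition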;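 also: peak minus trough fluorescence over baseline after final BAM8-22 challenge near maximal dose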
Target sequence (Q96LB2 whole entry, looked up): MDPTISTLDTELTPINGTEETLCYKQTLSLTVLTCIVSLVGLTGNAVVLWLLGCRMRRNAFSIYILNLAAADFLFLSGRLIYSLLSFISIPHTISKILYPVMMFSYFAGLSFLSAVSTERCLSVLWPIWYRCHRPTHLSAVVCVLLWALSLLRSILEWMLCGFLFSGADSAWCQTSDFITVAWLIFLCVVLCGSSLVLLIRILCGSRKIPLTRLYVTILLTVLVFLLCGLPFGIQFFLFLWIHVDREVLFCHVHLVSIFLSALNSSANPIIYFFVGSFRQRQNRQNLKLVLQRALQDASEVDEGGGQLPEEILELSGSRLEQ
RGS4 inh – RGS4 inhibitors, primary screen, cell-based, HEK293 M3R inducible RGS4, calcium flux; Regulator of G-protein signaling 4 (Homo sapiens), P49798; Fluo-4 calcium flux; stronger effect = higher value; triggered by carbachol at its EC20; B-score at 10 µM; 310,000 compounds, 0.45% hits; AID 463165, 2010;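 active = B-score, a plate-corrected calcium signal, over three deviations above library mean, with baseline fluorescence within five deviations of library mean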;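 also: RGS4 expression induced by doxycycline in cells with stable M3 receptor; B-score is computed from the integrated fluorescence ratio over baseline after carbachol; higher B-score means a larger calcium signal and so more RGS4 inhibition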
Target sequence (P49798 whole entry, looked up): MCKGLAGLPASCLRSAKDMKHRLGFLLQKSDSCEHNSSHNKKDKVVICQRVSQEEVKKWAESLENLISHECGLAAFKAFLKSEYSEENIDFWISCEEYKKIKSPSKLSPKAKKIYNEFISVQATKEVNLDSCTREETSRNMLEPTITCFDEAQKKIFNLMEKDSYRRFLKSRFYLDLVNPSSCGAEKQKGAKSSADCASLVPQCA
MrgX1 allo act – positive allosteric modulators of MrgX1, primary screen, HEK293 cells, Fluo-4 calcium flux. FDSS; stronger effect = higher value. B-score at 10 µM. 310,000 compounds, 0.63% hits. AID 588675, 2011;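 active = plate-corrected calcium response at least 3 library SD above typical, normal starting fluorescence, not activating the receptor alone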;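 also: compound read alongside a low EC10 to EC30 dose of BAM8-22 agonist; peak minus trough fluorescence over baseline measured at the second addition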
MrgX1 agonist – agonists of human MrgX1 receptor, primary screen, HEK293 cells, Fluo-4 calcium flux | Mas-related G-protein coupled receptor member X1 (Homo sapiens), Q96LB2 | Fluo-4 calcium fluorescence, agonist mode; stronger effect = higher value | B-score at 10 µM | 310,000 compounds, 0.44% hits;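 active = calcium response B-score plate-corrected fluorescence ratio at least 3 library SD, with starting fluorescence B-score inside 5 SD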
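Test system: HEK293 cells stably expressing human MrgX1 receptor; amount: 15,000 cells per well; doses: compound delivered in addition one of three; times: overnight plating before 1 h dye loading; detection: Fluo-4 NW calcium-flux fluorescence, kinetic read; read-out basis: B-scored fluorescence response ratio; controls: positive and negative controls per plate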
RGS4 act – RGS4 potentiators or activators, primary screen, cell-based, HEK293 M3R inducible RGS4, calcium flux; carbachol calcium flux Fluo4; stronger effect = lower value; 310,000 compounds, 0.92% hits; B-score at 10 µM;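 active = B-score of the integrated calcium signal more than 4 SD below the library mean, with starting fluorescence not abnormally high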;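 also: negative B-score means reduced calcium response which marks RGS4 activation or potentiation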
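Detection: kinetic calcium fluorescence imaging with Fluo4-AM dye, 2 µM / Material: HEK293 cells with stable M3R and inducible RGS4 / Schedule: recording 10 s baseline at 1 Hz, 100 s post-agonist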
RGS4 inh valid – enhanced carbachol calcium response, M3R/RGS4 cells, RGS4 inhibitor project, cell-based, validation screen, HEK293 M3R/RGS4, calcium flux; shares compounds with RGS4 inh; carbachol calcium Fluo-4 fluorescence; carbachol added at its EC20; 0 = buffer wells, 100 = carbachol control; calcium response, % at 10 µM; 1,700 compounds, 65% hits; AID 492999, 2010;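 active = duplicate-averaged calcium response above the buffer-only control mean plus 5 SD of those controls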;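 also: integrated fluorescence ratio F max minus min over baseline F0; higher response in RGS4-induced cells means RGS4 inhibition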
M3R Ca ctr – carbachol calcium response in non-induced M3R cells, confirmation, counter-screen for RGS4 inhibitor project, cell-based, HEK293 M3R | shares compounds with RGS4 inh | carbachol calcium Fluo-4; submaximal (EC20) carbachol stimulus; buffer wells 0%, carbachol control wells 100% | activity (percent), % at 10 µM | 1,900 compounds, 20% hits | AID 493000, 2010; call rule not given here;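 also: RGS4 induction absent so cells express M3R without RGS4; higher means more calcium signal and flags a non-specific hit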
RGS4 inh ctr2 – second RGS4 inhibitor counter-screen in uninduced cells lacking carbachol | shares compounds with RGS4 inh | HEK293 M3R/RGS4 non-induced, Fluo-4 calcium, no carbachol; normalised: buffer wells 0%, carbachol wells 100% | calcium response (agonist-mode artifact), % at 10 µM | 1,900 compounds, 22% hits | AID 493001;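 active = duplicate-averaged calcium rise in uninduced cells above buffer wells' mean plus 5 SD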
Active calls of the source: *; i = inactive; nt = not tested or not shown.

SMILES	MrgX1 antag	RGS4 inh	MrgX1 allo act	MrgX1 agonist	RGS4 act	RGS4 inh valid	M3R Ca ctr	RGS4 inh ctr2
O=[N+]([O-])c1ccccc1S(=O)(=O)N1CCN(C2CCCC2)CC1	i	i	i	i	i	nt	nt	nt
CCC(=O)Nc1cccc(NC(=O)c2ccc3c(c2)OCCO3)c1	i	i	i	i	i	i	i	i
CCOc1ccc(N(C)S(=O)(=O)c2c[nH]c(C(=O)OC)c2)cc1	i	i	i	i	i	nt	nt	nt
O=C(Nc1nc(-c2cccs2)c(-c2ccccc2)s1)c1ccco1	i	14*	i	i	i	43%*	52%*	i
Cc1cc(=O)oc2c3c(cc(OCC(=O)N[C@@H](CC(C)C)C(=O)O)c12)OC(C)(C)CC3	i	i	i	i	i	i	i	i
Cc1cccc2c1NC(=O)C2(c1ccc(O)cc1)c1ccc(O)cc1	i	8.6*	i	i	i	10%*	i	i
COc1ccc(CNC(=S)Nc2ccccc2)cc1Cl	i	i	i	i	i	nt	nt	nt
COC(=O)c1ccc(/C=C/C(=O)c2ccc(OC)c(OC)c2)cc1	i	8.9*	i	i	i	7.0%*	44%*	i
O=Nc1c(O)n(Cc2cccc(Cl)c2)c2ccccc12	i	6.4*	i	i	i	16%*	37%*	i
Cn1c(=O)c2c(nc(NCc3ccco3)n2CCc2ccccc2)n(C)c1=O	i	i	i	i	i	nt	nt	nt
Cc1ccc(Cn2c(=N)n(CC(=O)c3ccccc3)c3ccccc32)cc1	i	5.3*	i	i	i	24%*	34%*	31%*
COc1cc(/C=C2/NC(=O)N(c3cccc(Cl)c3)C2=O)ccc1O	i	i	i	i	i	nt	nt	nt
CN(C)c1ccc(C(CNS(=O)(=O)c2ccc3ccccc3c2)N2CCOCC2)cc1 (configuration not stated)	i	5.2*	i	i	i	5.0%*	i	i
NS(=O)(=O)c1ccc(CNC(=O)/C=C/c2ccc(Cl)c(Cl)c2)cc1	i	i	i	i	i	nt	nt	nt
COc1cc(/C=C2\C(=O)ON=C2c2ccc(Cl)cc2)ccc1O	i	i	i	27*	i	nt	i	56%*
COc1ccc(-c2nc(-c3ccccc3)c(-c3cccs3)[nH]2)cc1OC	i	i	i	i	i	nt	nt	nt
CNc1nc2c(N)ncnc2n1[C@H]1O[C@@H](CO)[C@H](O)[C@@H]1O	i	6.8*	i	i	i	13%*	36%*	i
Cc1ccc(N2C(=O)/C(=C/c3cccnc3)SC2=S)cc1	i	i	i	i	i	nt	i	i
CCOC(=O)[C@@H]1[C@H]2COc3ccccc3[C@@H]2N2C(=O)N(c3ccc(F)cc3)C(=O)[C@@]12C	i	i	i	i	i	i	38%*	i
CC(Nc1nc(-c2ccc(F)cc2)cs1)c1nc2cc(Cl)c(N3CCCCC3)cc2n1CCOCCO (configuration not stated)	i	i	i	i	i	i	i	i
Brc1ccc(C2=NC(Cc3ccccc3)CO2)cc1 (configuration not stated)	i	i	i	i	i	nt	nt	nt
COC(=O)c1cc(=O)n(Cc2ccco2)c(=Nc2ccc(F)cc2)s1	i	6.1*	i	i	i	15%*	44%*	i
CCOC(=O)C1(Cc2cccc(OC)c2)CCN(Cc2ccc(C)s2)CC1	i	i	i	i	i	nt	nt	nt
O=C(CCc1cn2ccccc2n1)NC1CCCc2c1cnn2-c1ccccc1F (configuration not stated)	i	i	i	i	i	nt	nt	nt
CCCc1ncc(CN2CCCC(C(=O)Nc3ccc(-c4cccc(OC)c4)cc3)C2)cn1 (configuration not stated)	i	i	i	i	i	nt	nt	nt
SMILES	MrgX1 antag	RGS4 inh	MrgX1 allo act	MrgX1 agonist	RGS4 act	RGS4 inh valid	M3R Ca ctr	RGS4 inh ctr2
COc1ccc([N+](=O)[O-])cc1NC(=O)CSc1nccc(C)n1	i	i	i	i	i	nt	nt	nt
O=S(=O)(Nc1nc2ccccc2s1)c1cc(F)ccc1F	i	i	i	i	i	nt	nt	nt
COc1ccc(Nc2cc(Cl)nc(N)n2)cc1OC	i	6.1*	i	i	i	6.0%*	i	i
Nc1ncnc2c1ncn2C1OC(CO)C(O)C1N (configuration not stated)	i	i	i	i	i	nt	i	i
O=C(OCc1nc2scc(-c3ccccc3)c2c(=O)[nH]1)c1cc(Cl)ccc1[N+](=O)[O-]	i	6.2*	i	i	i	24%*	i	i
COc1ccc(CCN2C(=NC(=O)CC(C)C)SC3CS(=O)(=O)CC32)cc1 (configuration not stated)	i	i	i	i	i	nt	nt	nt
COc1ccc(-c2cn[nH]c2-c2ccc(OCc3ccc([N+](=O)[O-])cc3)cc2O)cc1OC	i	i	i	i	i	nt	nt	nt
Cc1ccc(OCc2ccc(C(=O)O)o2)c([N+](=O)[O-])c1	i	i	i	i	i	nt	nt	nt
Cc1ccc(N(CC(=O)NCc2ccco2)C(=O)CNS(=O)(=O)c2ccc(F)cc2)c(C)c1	i	i	i	i	i	nt	nt	nt
O=C1Nc2ccc(Br)cc2C1Cc1ccccc1F (configuration not stated)	i	5.8*	i	i	i	13%*	i	i
COc1ccc(O)c(-c2cc(-c3ccccc3[N+](=O)[O-])[nH]n2)c1	i	6.4*	i	i	i	9.5%*	i	i
C=CCn1c(O)c(C2=c3ccccc3=NC2=O)c2ccccc21	i	5.6*	i	i	i	12%*	33%*	22%*
